In paper PMC6469399 (Chemistry (Weinheim an der Bergstrasse, Germany), 2019):

Assays:
[1] = target: T1, G551D-CFTR (Homo sapiens, UniProt P13569, G551D); experiment: Ussing chamber potentiation assay, G551D CFBE41o- monolayers; format: cell-based
[2] = target: T2, WT-CFTR (Homo sapiens, UniProt P13569); experiment: Ussing chamber potentiation assay, WT CFBE41o- monolayers; format: cell-based
[3] = Metabolic stability in human hepatic microsomes; format: in vitro ADME
[4] = target: T2, WT-CFTR; experiment: Patch clamp analysis, macroscopic currents in excised inside-out patch; format: biochemical
[5] = target: T3, F508del-CFTR (Homo sapiens, UniProt P13569, DEL508-508); format: cell-based
[6] = target: T1, G551D-CFTR; experiment: Ussing chamber potentiation assay, Fischer Rat Thyroid; format: cell-based
[7] = target: T3, F508del-CFTR; experiment: TECC; format: cell-based; conditions: F508del CFBE41o- cells; % activity of the 3 μM VX-809 response
How it was run: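 F508del CFBE41o- monolayers were pre-incubated 24 h with a range of test-compound concentrations, with DMSO as vehicle and 3 μM VX-809 as positive control in every experiment. Equivalent current (ΔIeq) was recorded as AUC after forskolin (10 μM) + VX-770 (1 μM) stimulation, then CFTRinh-172 (20 μM) inhibition. Response is expressed as % of VX-809 response; n = 3–5; two-way ANOVA with Tukey test versus vehicle.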

CC(C)(C)c1cc(C(C)(C)C)c(NC(=O)c2c[nH]c3ccccc3c2=O)cc1O [VX-770, Ivacaftor]
EC50 [1]: 77.7 ± 27.2 nM
Maximal Response G551D CFBE ([1]; G551D CFBE41o-, % activity of the VX-770 response, Inactive = no statistically significant response above DMSO vehicle): 100.0%
EC50 [2]: 36.5 ± 21.3 nM
Maximal Response WT CFBE ([2]; WT CFBE41o-, % activity of the VX-770 response, Inactive = no statistically significant response above DMSO vehicle): 100.0%
CLHEP, predicted hepatic clearance, human ([3]; calculated from CLINT, human): 14.4 mL min^−1 kg ^−1
CLINT, intrinsic clearance in human hepatic microsomes ([3]; human hepatic microsomes): 45.6 mL min^−1 kg ^−1
EC50 [4]: 1.3 ± 0.3 nM
increase of current at lowest dose tested ([4]; WT-CFTR patch clamp, 0.2 nM): ~ 12%
EC50 [5]: 1890 ± 1390 nM
EC50 [6]: 428 ± 167 nM
Maximal Response G551D FRT ([6]; G551D FRT cells, % activity of the VX-770 response, Inactive = no statistically significant response above DMSO vehicle): 100.0%

COc1ccc(C2(C(=O)Nc3ccc(C)c(-c4cccc(C(=O)O)c4)n3)CC2)cc1 [compound 33]
Maximal Response [7]: 49.9%
